Shown are actives, neighbours in structure and some others; about 2% of the full set was active somewhere.
SENP1 inh: SENP1 (human) catalytic domain inhibition; recombinant SENP1 catalytic domain, CyPet-SUMO1-YPet FRET cleavage; AID 624204; inhibition, % at 10 µM; Q9P0U3; 360,000 compounds, 0.21% hits;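 active = inhibition at least 30% at 10 µM, raw YFP signal under a set limit, fluorescence ratio 0.5 to 1.5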;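 also: 0% = enzyme with DMSO and 100% = no enzyme wells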
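system = hSENP1 catalytic domain, recombinant | reagent = SFCypet-SUMO1-SFYpet substrate at 25 nM | doses = one dose per compound, 10 µM, 0.5% DMSO | incubation = enzyme reaction for 50 min at room temperature, dark | measured by = FRET, CFP and YFP emission | controls = no-enzyme low, enzyme-DMSO high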
CSN deneddyl inh: inhibitors of human CSN-mediated cullin deneddylation; Q92905; Purified CSN, SCF-Nedd8-OG deneddylation, fluorescence polarization; inhibition, % at 12.5 µM; 360,000 compounds, 0.38% hits; AID 651999;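 active = pattern-corrected inhibition above about 35%, with an unprinted fluorescence ratio check between 0.5 and 1.5, limit read from the data, passing the limit was not always enough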;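 also: 0% = enzyme with substrate and 100% = substrate without enzyme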
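Test system: purified human Csn5 enzyme expressed in HEK293T cells. Amount: 0.24 nM enzyme. Reagent: SCFSkp2-Nedd8OG substrate at 10 nM final. Schedule: 90 min incubation of compound, enzyme and substrate at room temperature. Detection: fluorescence polarization. Read-out: % inhibition of substrate cleavage by Csn5.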
TPT1 inh: blocks Candida albicans tRNA 2'-phosphotransferase; inhibition, % at 5 µM; AID 1962; recombinant caTPT1, FP RNA substrate dephosphorylation; 300,000 compounds, 0.81% hits;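 active = inhibition above the mean of all tested compounds plus 3 SD, set per screening campaign, cut at about 24% in these data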;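 also: plate controls were DMSO alone for no effect and ferristatin control at 100 nM for full effect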
ATG4B inh: ATG4B (human) cysteine protease inhibition. Q9Y4P1. ATG4B cleavage of LC3-PLA2, NBD-HPC fluorescence, 1 h. inhibition, % at 8.33 µM. 340,000 compounds, 0.51% hits. AID 504462
Rpn11 inh: Rpn11 (human) deubiquitinase inhibition | O00487 | human 26S proteasome, Ub4-pepOG fluorescence polarization; 20S core pre-blocked with epoxomicin | inhibition, % at 20 µM | 360,000 compounds, 0.59% hits | AID 588493;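 active = inhibition at 20 µM, scaled to each plate's controls, above about 33%, limit read from the data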
HNF4A DNA FP: change in binding of human HNF4 alpha to DNA; activity change, % at 10 µM; 360,000 compounds, 0.3% hits; P41235; HNF4a-FITC DNA binding, fluorescence polarization, 1 h; in the data active = activity change above about 30%, passing the limit was not always enough
Target sequence (P41235 whole entry, looked up): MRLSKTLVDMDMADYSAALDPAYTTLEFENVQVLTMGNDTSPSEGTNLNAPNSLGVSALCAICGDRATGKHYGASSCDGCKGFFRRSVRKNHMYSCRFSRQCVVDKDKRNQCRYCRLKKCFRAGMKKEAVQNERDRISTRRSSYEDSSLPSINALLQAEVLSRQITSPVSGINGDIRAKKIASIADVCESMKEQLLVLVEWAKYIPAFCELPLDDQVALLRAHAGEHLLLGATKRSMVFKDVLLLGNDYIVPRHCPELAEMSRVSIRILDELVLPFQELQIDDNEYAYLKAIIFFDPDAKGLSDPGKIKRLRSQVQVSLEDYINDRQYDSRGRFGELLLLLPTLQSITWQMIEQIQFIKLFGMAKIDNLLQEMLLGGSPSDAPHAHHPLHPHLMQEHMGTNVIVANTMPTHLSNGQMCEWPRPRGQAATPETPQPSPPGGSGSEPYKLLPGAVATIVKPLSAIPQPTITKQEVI
Rpn11 inh conf: Rpn11 inhibition confirmation, single concentration. shares compounds with Rpn11 inh. purified human 26S proteasome, Ub4-pepOG fluorescence polarization; proteasome pretreated with epoxomicin. inhibition, % at 20 µM. 1,900 compounds, 29% hits. AID 602318
MMP-2 inh: MMP-2 (human) inhibition counter-screen; AID 602330; 1,900 compounds, 4% hits; shares compounds with Rpn11 inh; inhibition, % at 20 µM; recombinant MMP-2, FRET peptide cleavage fluorescence;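 also: human MMP-2 activated beforehand with APMA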
Thrombin inh: blocks bovine thrombin, flagging nonselective RPN11 hits; bovine thrombin cleavage of Ub4-pepOG, fluorescence polarization; inhibition, % at 20 µM; AID 602333; shares compounds with Rpn11 inh; 1,900 compounds, 13% hits;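 active = mean inhibition at least 40% at 20 µM, or signal 3 deviations below plate average, so some actives read negative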;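 also: plate controls were thrombin with DMSO for no effect and buffer wells lacking thrombin for full effect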
* hit, by the source's call; . = no result shown; + = active, no number. Rule as the data show it, unless noted: active = inhibition above about 40%; inactive = the rest.

SMILES	SENP1 inh	CSN deneddyl inh	TPT1 inh	ATG4B inh	Rpn11 inh	HNF4A DNA FP	Rpn11 inh conf	MMP-2 inh	Thrombin inh
O=C(CSCc1cccc(F)c1)N1CCN(c2ccccc2)CC1	-6	2	1	9	-3	6	.	.	.
O=C1c2cccc(O)c2C(=O)c2c(O)cccc21	.	.	-36	.	.	.	.	.	.
COc1ccc(C(C)NC(=O)CC23CC4CC(CC(C4)C2)C3)cc1 (stereo not given)	-1	3	1	2	-2	-1	.	.	.
CC(C)COc1ccc(-c2nn(-c3ccccc3)cc2/C=C2/SC(=S)N(CC(=O)O)C2=O)cc1	-7	13	2	6	49*	-30	41*	-23	49*
O=C1NC(=Nc2ccc(O)cc2)S/C1=C/c1ccco1	7	5	-1	-8	4	0	.	.	.
C=CCn1c2ccccc2c2nnc(SCC(N)=O)nc21	1	-3	0	-6	45*	4	-4	-30	-1
O=C(Nc1cccc(S(=O)(=O)Nc2ccc(Cl)cc2)c1)c1ccccn1	1	1	.	-15	10	1	.	.	.
Cn1c(=O)c2ncn(CC(=O)Nc3ccc4c5c(cccc35)CC4)c2n(C)c1=O	13	0	11	-2	52*	15	34	-12	19
CC(=O)c1cccc(S(=O)(=O)Nc2cc(C(F)(F)F)ccc2N2CCOCC2)c1	1	6	.	3	6	0	.	.	.
COc1ccc(CCn2c(N)c(C(=O)NCc3ccco3)c3nc4ccccc4nc32)cc1	-24	11	4	-6	41*	9	-2	31	25
Cn1c(=O)c2c(nc(Oc3ccc4c(c3)OCO4)n2Cc2ccc(F)cc2)n(C)c1=O	-5	-1	2	2	+	29	2	-25	4
CCOC1=C2CN(S(=O)(=O)c3ccc(C)cc3)[C@H](c3ccccc3)C[C@@H]2N(S(C)(=O)=O)[C@H](c2ccccc2)C1	-17	5	.	.	48*	14	28	-11	19
CC1=C(C(=O)N2CCOCC2)CC(CC(=O)NC2CC2)C(=O)N1Cc1ccc(F)cc1 (stereo not given)	-1	2	.	.	2	-1	.	.	.
O=C(N/N=C/c1ccncc1)c1ccc(NC(=O)c2ccc(Cl)cc2)cc1	1	12	1	4	45*	6	17	-6	2
Cc1cc(C)cc(NS(=O)(=O)c2cnc(Cl)c(Cl)c2)c1	1	-1	3	15	52*	40*	1	-15	10
COC(=O)c1cccc(F)c1C(=O)c1cccc2ccccc12	-3	4	.	-6	-1	-1	.	.	.
O=C(CCSCc1ccc(Cl)cc1)NCCc1ccccc1	2	-12	-5	5	0	-1	.	.	.
Cc1ccc(C(=O)N/C(=C\c2ccc(-c3cc(Cl)ccc3Cl)o2)C(=O)NCc2cccnc2)cc1	-20	-5	8	-29	51*	0	5	-1	-2
CC(C)=CCC/C(C)=C/CNC(=O)C[C@H]1C[C@H](C(=O)N2CCOCC2)[C@@]2(CCC3CCCC3)c3[nH]c4cc(-c5ccco5)ccc4c3CCN2C1=O	-61	17	.	0	45*	15	2	16	9
O=C(NCc1ccccc1)N1CCC(Cc2ccccc2)CC1	0	3	2	16	1	3	.	.	.
Cc1cccc(NC(=O)CNC(=O)c2ccc3nc[nH]c3c2)c1C	-4	4	2	3	-10	-9	.	.	.
O=C(N/N=C/c1ccncc1)c1ccc(NC(=O)c2cccc(Cl)c2)cc1	1	78*	5	6	52*	31	19	-32	-10
CCc1ccc(C(=O)N/N=C/c2ccncc2)s1	2	3	.	1	-1	4	.	.	.
COc1ccc(C(=O)/C=C2/Sc3cc4c(cc3N2C)OCO4)cc1	-28	-10	0	-6	18	24	.	.	.
CCOC(=O)C1CCCN(C(=O)Cc2ccc(OC)c(OC)c2)CC1 (stereo not given)	1	-3	.	.	6	0	.	.	.
SMILES	SENP1 inh	CSN deneddyl inh	TPT1 inh	ATG4B inh	Rpn11 inh	HNF4A DNA FP	Rpn11 inh conf	MMP-2 inh	Thrombin inh
COc1cc(/C=C2\SC(=Nc3ccc(O)cc3)NC2=O)cc(OC)c1O	64	11	17	7	45*	8	5	0	8
CC(=O)N(/N=C1\Sc2ccccc2C1=O)c1ccccc1C	-7	28	3	-5	39*	25	5	-44	9
NCCCC[C@H]1CN=C(N)N1CCCCC1CCCCC1	1	-6	-5	1	6	0	.	.	.
COc1ccc(-c2ccc3[nH]c4c(c3c2)CCN2C[C@@H]([C@H](C)O)[C@@H](N(C)C(=O)Nc3cc(Cl)cc(Cl)c3)C[C@@H]42)cc1	-25	7	.	.	41*	17	26	5	3
O=C(CCN1C(=O)NC2(CCCC2)C1=O)Nc1ccc(-c2nc3ccccc3s2)cc1	5	10	.	-22	53*	26	61*	34	48*
CCCCCCCCCCCC1N=C(N)NC(CCCO)=C1C(=O)OC (stereo not given)	-4	16	.	13	86*	13	49*	-28	-35
CN(C(=O)COc1ccc2c(-c3ccccc3)cc(=O)oc2c1)C1CCS(=O)(=O)C1 (stereo not given)	0	0	-4	-8	58*	17	6	-1	7
Cn1nnnc1Sc1ncnc2scc(-c3ccc(Br)cc3)c12	-5	14	.	3	4	2	.	.	.
CC[C@@H]1Cc2[nH][nH]c(=O)c2[C@@H](c2ccc(Cl)cc2)O1	1	-3	.	.	.	1	.	.	.
CCOC(=O)c1cc2occc2n1Cc1c(F)cccc1Cl	-13	5	11	0	42*	16	17	-9	3
COC(=O)C1CCN(C(=O)c2cc(-c3ccco3)nc3ccccc23)CC1	3	43	.	2	-9	-35	.	.	.
Cn1c(SCC(=O)Nc2ccc(NC(=O)c3cccc(F)c3)cc2)nnc1-c1ccncc1	1	0	-2	0	0	-1	.	.	.
CC(C(=O)N(C)C1CCS(=O)(=O)C1)N1C(=O)/C(=C/c2ccco2)SC1=S (stereo not given)	-7	8	-33	-9	19	8	.	.	.

From PubChem
